Series [1] concerns Staphylococcus aureus. In words: Bactericidal activity against clinically isolated Methicillin-resistant Staphylococcus aureus assessed as inhibition of bacterial growth measured after 48 hrs by agar plate method. Format: functional.
Series [2] concerns the target T1, 4,4'-diapophytoene synthase (Staphylococcus aureus) (UniProt A9JQL9).
T1 sequence (whole entry): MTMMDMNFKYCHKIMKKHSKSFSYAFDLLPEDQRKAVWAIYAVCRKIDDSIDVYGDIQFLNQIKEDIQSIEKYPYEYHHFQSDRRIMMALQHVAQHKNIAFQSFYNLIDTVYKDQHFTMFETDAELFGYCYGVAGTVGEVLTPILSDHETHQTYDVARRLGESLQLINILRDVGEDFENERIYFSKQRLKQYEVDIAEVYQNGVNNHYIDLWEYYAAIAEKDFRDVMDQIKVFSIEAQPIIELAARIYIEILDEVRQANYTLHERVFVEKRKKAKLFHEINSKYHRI
The experiment in a line: Inhibition of CrtM in Methicillin-resistant Staphylococcus aureus assessed as inhibition of staphyloxanthin production at 1/4 to 1/16XMIC measured after 48 hrs.

For series [3], the system named is Staphylococcus epidermidis. In words: Antibacterial activity against Staphylococcus epidermidis MTCC 435 assessed as inhibition of bacterial growth measured after 48 hrs by broth microdilution method. Type of series: functional.
Series [4] concerns Staphylococcus aureus. In words: Antibacterial activity against Methicillin-resistant Staphylococcus aureus infected in Galleria mellonella assessed as larva's survival rate at 5 to 10 mg/kg measured after 24 to 48 hrs. Format: functional. Conditions: dose 5-10 mg/kg, time 24-48 hrs. In a few lines: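 Galleria mellonella larvae (0.2–0.4 g, 10 per group) injected in the last proleg with MRSA at 5 × 10^8 ± 0.2 cells per larva, then given 2.5, 5 or 10 mg kg−1. Controls: untreated, PBS, and PBS + 2% DMSO vehicle. Held at 37 °C and checked every 12 h; larvae that were black and unresponsive counted dead. Bacterial burden by CFU at 0, 24 and 48 h.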

The target of series [5] is T1, 4,4'-diapophytoene synthase (Staphylococcus aureus). The experiment in a line: Inhibition of CrtM in Methicillin-resistant Staphylococcus aureus assessed as inhibition of staphyloxanthin production by measuring reduction in 4,4'-diaponeurosporene level at 1/4XMIC measured after 24 hrs by spectroscopic analysis. In a few lines: (§1)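 Cells pelleted, PBS-washed, extracted overnight in methanol at 37 °C. Supernatant absorbance read at 462 nm (staphyloxanthin), 286 nm (4,4′-diapophytoene), 435 nm (4,4′-diaponeurosporene) or 455 nm (4,4′-diaponeurosporenic acid). % inhibition = (control − treated)/control × 100.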

Series [6] shares this target. In words: Inhibition of CrtM in Methicillin-resistant Staphylococcus aureus assessed as inhibition of staphyloxanthin production by measuring reduction in 4,4'-diaponeurosporenic acid level at 1/4XMIC measured after 24 hrs by spectroscopic analysis. The procedure, abridged:
as §1

Series [7] deals with Staphylococcus aureus. In words: Bacteriostatic activity against Methicillin-resistant Staphylococcus aureus assessed as reduction in colony formation units at 1/2XMIC measured after 48 hrs by time-kill assay. Format: functional, organism-based. The procedure, abridged: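 Samples taken at 1, 2, 4, 8, 12, 24 and 48 h, diluted in 0.9% saline and plated on Mueller Hinton agar (48 h, 37 °C). CFU counted and log10 CFU mL−1 plotted against time. Triplicate.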

Series [8] in a line: Toxicity against Galleria mellonella assessed as metabolic activity of larva at 20 mg/kg measured every 12 hrs for 120 hrs. Type of series: organism-based. The settings on record: in vivo. The procedure, abridged:
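Uninfected Galleria mellonella larvae (0.2–0.4 g, ten per group) given 20 mg kg−1 compound, alongside untreated, PBS and PBS + 2% DMSO vehicle controls; held at 37 °C and checked every 12 h for 120 h. Larvae that turned black and gave no response to stimulus counted dead; percentage survival recorded.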

Series [9] deals with Staphylococcus aureus. In words: Antibacterial activity against Methicillin-resistant Staphylococcus aureus ATCC 33591 assessed as inhibition of bacterial growth measured after 48 hrs by broth microdilution method. Type of series: functional.
Series [10] concerns Staphylococcus aureus. The experiment in a line: Anti-biofilm activity against Methicillin-resistant Staphylococcus aureus assessed as biofilm substrate coverage at 1XMIC measured after 48 hrs by crystal violet staining based phase contrast microscopy (reference value: 81.43+/-3.57%). Format: functional.

Values after ≈ are worked out from the molar mass of the structure shown. Active and inactive are the calls of the source. No cut-off for these calls is given here.

The values that follow come from ChEMBL document CHEMBL5357047, “The development of thymol-isatin hybrids as broad-spectrum antibacterial agents with potent anti-MRSA activity” (RSC Med Chem, 2024).

Take `Cc1ccc(C(C)C)c(OCc2cn(CCCN3C(=O)C(=O)c4ccccc43)nn2)c1`: the MBC in the series with Staphylococcus aureus [1] came to 3.9 µM (≈ 1.63 µg/mL). Besides, the inhibition result was “Dose-Dependent Effect” in series [2], 85% in series [5] and 86% in [6]. Besides, the MIC (in series [3]; in the series with Staphylococcus aureus [9]) was 3.9 µM (≈ 1.63 µg/mL) in each case. The results for the Activity (in the series with Staphylococcus aureus [4]; in series [8]; with Staphylococcus aureus [10]) were 90%, “Non-Toxic” and 5.11%, respectively. Further, the outcome in the series on Staphylococcus aureus [7] was Active.
